test: Toxicity liver stage against HepG2, at 10uM; assay type: cell-based; parameters: test concentration 10 uM, cell line HepG2-A16-CD81EGFP; settings: human, HepG2-A16-CD81EGFP cells; read-out: INHIBITION
In short: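 Uninfected HepG2-A16-CD81EGFP cells, 3 × 10^3 per well, 1536-well, plated on prespotted compound at 10 μM final, parasite-free screening media added to match infected plates; puromycin 10 μM positive, DMSO 0.5% negative; run in parallel with 48 h PbLuc assay at 37 °C, 5% CO2; viability by CellTiter-Glo luminescence, normalized to controls.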

| Structure (SMILES) | cytotoxicity at 10 µM [%] |
| --- | --- |
| O=C(NC[C@H]1OC[C@@H](NC2CCC(F)(F)CC2)[C@@H]1O)C1CCCC1 | -77.9 |
| Cn1ccnc1CN1C(=O)CO[C@H]2CN(Cc3ccccc3O)C[C@H]21 | 4.22 |
| CC(C)(C)C(=O)N1CC(=O)N(Cc2ccco2)CC(O)C1 (stereo not given) | 4.79 |
| CC(C)Cc1nc(NC(=O)c2cc(-c3cccnc3)n[nH]2)n[nH]1 | 2.34 |
| Cn1cccc1C(O)CNC(=O)COc1ccccc1F (stereo not given) | -2.54 |
| CCS(=O)(=O)NCC1CCN(c2cnccn2)CC1 | 10.3 |
| Cc1ccc2c(n1)N(Cc1cccnc1)CCN(C(=O)C1CC=CC1)C2 | 8.07 |
| CN(Cc1cccnc1)[C@@H]1CN(c2ncc(F)cn2)[C@@H]2CCCO[C@H]12 | 0.559 |
| Cc1cnc(N2C(=O)CSC2c2ccc(N(C)C)cc2)s1 (stereo not given) | 6.07 |
| Cc1nn2c(=O)/c(=C\c3cccs3)sc2nc1=O | 7.19 |
| CC(C)(CO)NCc1nn(Cc2ccccc2)nc1-c1ccccc1 | -6.69 |
| NC(=O)c1c(-c2ccc(Cl)cc2)csc1NC(=O)CCC(=O)O | 13.8 |
| CCOCCCNC(=O)c1cc(C)nc(N2CCCCC2)n1 | 8.52 |
| COCc1cccc(S(=O)(=O)N2CCSCC2)c1 | 8.19 |
| CS(=O)(=O)N1CCC(C(=O)NCCCn2cc(Cl)cn2)CC1 | -8.97 |
| CCC(=O)Nc1nnc(CCOc2ccc(OC)cc2)s1 | 6.31 |
| Cc1cc(C)n(CCC(=O)N2CCC(c3nc(C(C)C)no3)CC2)n1 | -16.1 |
| O=C(c1ccc2c(c1)CCC2)N1CCn2ncnc2C1 | -5.26 |
| CSCC[C@@H]1CN2CCC[C@H]2CN1Cc1coc2ccc(C)cc2c1=O | 2.89 |
| CN(CC1(O)CCCN(c2ccccn2)C1)C(=O)CCc1cccs1 (stereo not given) | -26.9 |
| CS(=O)(=O)N1Cc2ccccc2CC2(CCN(Cc3ccccn3)C2)C1 (stereo not given) | 4.51 |
| CN1CCC2(Cc3ccccc3CN(C(=O)CCN)C2)C1 (stereo not given) | 0.17 |

| Structure (SMILES) | cytotoxicity at 10 µM [%] |
| --- | --- |
| CCOc1nnc(CN(CC)CC(=O)NC(C)C)s1 | 3.88 |
| O=S(=O)(CCCn1cncn1)Cc1ccc(F)cc1Cl | 7.49 |
| CCCC(=O)N(C)Cc1cccc(OC(C)C)c1 | -4.24 |
| CCNC(=O)NC1CCC(Oc2ccccc2C#N)CC1 (stereo not given) | -9.08 |
| Cn1cc(C(=O)Nc2cccc(-c3ccc4c(c3)CCO4)n2)ccc1=O | 3.72 |
| CN(C1CCCCC1)S(=O)(=O)N1CCN(Cc2ccco2)CC1 | -81.7 |
| O=C(CCn1cnc2ccccc21)N1CCN2CCCCC2C1 (stereo not given) | -4.34 |
| Cc1ncc(CNC(=O)N(C)Cc2ccc([S+](C)[O-])cc2)s1 (stereo not given) | 9.35 |
| NCC(CO)Cc1ccc(C(F)(F)F)cc1 (stereo not given) | 4.42 |
| COc1cccc(CCCN2CCC(N(C)S(C)(=O)=O)CC2)c1 | -3.88 |
| COc1ccc(CC(=O)NCCn2nc3ccccn3c2=O)cc1 | -8.61 |
| Cc1ccc(C(=O)NCCNS(C)(=O)=O)c(=O)[nH]1 | -5.3 |
| CCC(CNC(=O)c1ccccn1)N1CCc2ccccc2C1 (stereo not given) | 1.02 |
| O=C(CCCC1CCCC1)NS(=O)(=O)CC1CC1 | -5.62 |
| CCOc1ccc(NC(=O)N2CCNC(=O)C2)c(C(F)(F)F)c1 | 7.09 |
| CN(Cc1ccc([S+](C)[O-])cc1)c1ccccn1 (stereo not given) | -7 |
| CN(Cc1ccc(F)cc1C#N)CC(F)(F)F | 4.28 |
| Cc1n[nH]cc1CNC1(c2ccc(F)cc2)CCCC1 | 9.56 |
| COc1cc(CN(C)C(=O)Nc2cc(C)on2)ccc1SC | -10.7 |
| CNC(=O)c1cnc(/C=C/c2ccc(OC)c(O)c2)s1 | -11.1 |
| CCCn1nc2c(cc1=O)CN(Cc1cc(C)on1)CC2 | -13.9 |
| COCCNC(=O)C[C@@H]1COC[C@H]2CN(Cc3cccnc3)C[C@@H]12 | 2.13 |

| Structure (SMILES) | cytotoxicity at 10 µM [%] |
| --- | --- |
| CNC(=O)NCC1CCC2(CCN(C(=O)c3ccccc3)CC2)CO1 (stereo not given) | -97.2 |
| O=C([C@@H]1CCCO1)N1CCN(Cc2ccncc2)c2ncccc2C1 | -95.7 |
| Cc1nc(-c2nc(C(=O)N(C)C)c3ccccn23)cn1C(C)C | -121 |
| Cn1ncc2c1C(COCC1CC1)CN(CC1CC1)C2 (stereo not given) | -78.5 |
| O=C(c1cccs1)N1CC[C@@H]2[C@H]1CCC(=O)N2c1ccccc1 | -97.5 |
| CN(C)CCN1CC[C@@H]2[C@@H]1CCN2C(=O)c1cccc(Cl)c1 | -84 |
| CCc1ncc(C(=O)N2CCCOC(Cn3cccn3)C2)cn1 (stereo not given) | -0.95 |
| CC(C)c1cc(C(=O)N2CCCC3(CCNC3)C2)no1 (stereo not given) | 5.28 |
| COCCN1CCC(C(=O)N(C)Cc2c[nH]c3ccc(C)cc23)C1 (stereo not given) | -13.2 |
| Cn1ccnc1CN1CC[C@@H]2[C@@H](CCC(=O)N2CCc2c[nH]cn2)C1 | -5.68 |
| NCC1CN(C(=O)c2cccc(-n3cccn3)c2)CCO1 (stereo not given) | -1.56 |
| NC(=O)Cn1ccnc1C1CCCN(CCSc2ccccc2)C1 (stereo not given) | -2.65 |
| Cn1c(Cn2ncc(N3CCCCC3)cc2=O)nc2ccccc21 | 6.01 |
| COc1ccc(CN2CCC3(CC2)C(C(=O)O)CC(=O)N3C)cc1Cl (stereo not given) | -5.66 |
| CCSCCNC(=O)c1cnc(-c2ccccc2)nc1O | -1.54 |
| O[C@@]1(Cn2cnc(Cl)c2Cl)CCCN2CCCC[C@@H]21 | -1.88 |
| CC(C)c1cc(N2CCC3(CC2)CN(C)CCN3C)ncn1 | -16.2 |
| CCN(CC)C(=O)N1CCN(Cc2cnc(C)nc2)[C@H]2CS(=O)(=O)C[C@H]21 | -8.84 |
| Cc1nn(C)c2nc(N(C)CCN(C)C3CCCC3)sc12 | 3.55 |
| O=C1CC(NCc2ncc[nH]2)CN1CCc1cccc(Cl)c1 (stereo not given) | -0.745 |
| Cc1c[nH]c(CN2CCCCC2CCc2cccc(O)c2)c(C)c1=O (stereo not given) | -14.6 |
| CCc1noc(CN(CC)C(=O)c2ccc3ncsc3c2)n1 | 12.2 |

| Structure (SMILES) | cytotoxicity at 10 µM [%] |
| --- | --- |
| CNc1cc(C)nc(N2CCN(Cc3ccccc3)CC(O)C2)n1 (stereo not given) | -4.21 |
| CC(C)[C@]1(O)CN(C(=O)CNC(N)=O)C[C@H]1C | 5.69 |
| Cc1nc2c(c(NCc3cnc4c(c3)CCC4)n1)CNC2 | -3.57 |
| Cc1ccccc1CN(CCN(C)C)Cc1ccc(S(C)(=O)=O)cc1 | 6.3 |
| CC(C)c1ccc(N2CCc3onc(-c4ccc(F)c(F)c4)c3C2)nn1 | 0.324 |
| CCOc1ccc(C(=O)CCC(=O)N(C)Cc2cnccn2)cc1C | 1.39 |
| CN(C)C[C@@H]1CN(C(=O)c2cc(F)ccc2F)C[C@@H]1CO | 7.45 |
| Cc1cc(C)n(C2CN(c3ncnc4c3CCNCC4)C2)n1 | 7.99 |
| Cc1[nH]c2ccc(CNC(=O)c3ccc(CN4CCCC4)o3)cc2c1C | -2.5 |
| CCCc1cc(C(=O)N2CCCC2c2cccnc2)[nH]n1 (stereo not given) | -9.81 |
| CCCS(=O)(=O)N1CCN(c2cc(-n3cnc(C)c3C)nc(C)n2)CC1 | -8.51 |
| Cc1cc(C2CCCN(C(=O)c3cnn(C)c3)C2)ccn1 (stereo not given) | -2.83 |
| Cc1cc(C2CCCN(C(=O)c3cnccn3)C2)ccn1 (stereo not given) | 0.204 |
| CCCc1cc(C(=O)N2CCOC(c3nc(-c4cccs4)no3)C2)no1 (stereo not given) | 8.37 |
| Cc1nccn1C1CCCN(C(=O)c2ccc3nncn3c2)C1 (stereo not given) | -2.42 |
| Cc1nc(CN(C)C2CCCN(Cc3noc(C4CC4)n3)C2)oc1C (stereo not given) | -2.34 |
| Cc1nccc(C(=O)N2CCCC(c3cc(C(F)(F)F)[nH]n3)C2)n1 (stereo not given) | -4.59 |
| O=C(c1nn(-c2ccccc2F)cc1O)N1CCC2(CC1)OCCO2 | -3.24 |
| Cc1noc(C)c1CN(C)C(=O)NC1CCC(O)CC1 (stereo not given) | -9.21 |
| COCC(c1cccc(C(F)(F)F)c1)N(C)C(=O)c1ccoc1 (stereo not given) | -3.84 |
| CC(C)c1noc(CCCC(=O)N2CCN(Cc3ccccn3)CC2)n1 | -1.79 |
| CCNc1cc2c(nn1)CCN(C(=O)c1cc(C)no1)C2 | -14.5 |

| Structure (SMILES) | cytotoxicity at 10 µM [%] |
| --- | --- |
| CCn1ncc2c1CCCC2NCc1cccc2c1OCCCO2 (stereo not given) | -13.4 |
| Cc1ccc(CNC(C)c2ccc(OCC(=O)NC3CC3)cc2)o1 (stereo not given) | 2.07 |
| CCOc1ccc(C(=O)N2CCCCC2Cn2nc(C)cc2C)cn1 (stereo not given) | 6.6 |
| Cc1nc(C)n(CC2CCCN(CCCOc3ccc(F)cc3)C2)n1 (stereo not given) | -3.08 |
| O=C(c1ccc2c(c1)COC2)N1CCC(Nc2cccnn2)CC1 | -13.1 |
| O=C(NCCC1=CCCCC1)NCc1nnc2n1CCC2 | -5.6 |
| CC(C)(C)c1ncc(C(=O)NCCS(N)(=O)=O)s1 | -9.58 |
| COc1ccc(C2=CCN(C(=O)C3CC(=O)N(C4CC4)C3)CC2)cc1 (stereo not given) | -6.66 |
| CN1CCN(C(=O)c2ccc(=O)n(C)c2)Cc2ccccc21 | -10.2 |
| O=C(Nc1nccs1)N(CCO)Cc1ccsc1 | 1.4 |
| Cc1cnn(CC2CCCCN2C(=O)c2cc(Cl)c[nH]2)c1 (stereo not given) | -5.4 |
| COc1ccc(Br)c(C(=O)NCCNc2ccc(C(F)(F)F)cn2)c1 | 12.7 |
| c1cc(-c2nc(CN3CCn4c(nnc4C4CC4)C3)cs2)cs1 | -2.22 |
| Cc1oncc1C(=O)N[C@@H]1CN(C2CCC2)C[C@@H]2CCCO[C@@H]21 | -109 |
| Cc1nc(CN2CCO[C@H]3[C@@H](OCc4ccccn4)CC[C@@H]32)cs1 | 0.179 |
| COC1CCC[C@@H]2CN(Cc3csc(C)n3)C[C@H]12 (stereo not given in full) | -110 |
| Cc1noc(C)c1CNCC1Cn2nncc2CO1 (stereo not given) | -101 |
| O=C(COC1CCCC1)N1C[C@@H]2COC[C@]2(COc2cccnc2)C1 | -99.4 |
| Cc1nc(CN2C[C@@H]3CN(C(=O)c4ccco4)C[C@@H]3C2=O)cs1 | -77.7 |
| COCC(=O)N1CCc2ccccc2C12CCNCC2 | -0.602 |
| Cc1nc(COCC2CN(C(N)=O)Cc3nccn3C2)cs1 (stereo not given) | 5.3 |
| Cc1ccccc1CC(=O)N1C[C@@H]2CC[C@H]1CN(Cc1cccnc1)C2 | -2.36 |

Reference: ChEMBL document CHEMBL4513216, “Probing the Open Global Health Chemical Diversity Library for Multistage-Active Starting Points for Next-Generation Antimalarials” (ACS Infect Dis, 2020)
